Screens deposited in PubChem by several laboratories.
Rad51 HR inh – blocks human Rad51 in homologous recombination. Q06609. hRad51 DNA strand exchange, fluorescence dequenching. inhibition, % at 10 µM. 0.085% of 200,000 active. AID 1385;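 active = inhibition above 40% at the single screening dose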;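 note: 0% = DMSO control wells and 100% = blanks with heterologous ssDNA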
Target sequence (Q06609 whole entry, looked up): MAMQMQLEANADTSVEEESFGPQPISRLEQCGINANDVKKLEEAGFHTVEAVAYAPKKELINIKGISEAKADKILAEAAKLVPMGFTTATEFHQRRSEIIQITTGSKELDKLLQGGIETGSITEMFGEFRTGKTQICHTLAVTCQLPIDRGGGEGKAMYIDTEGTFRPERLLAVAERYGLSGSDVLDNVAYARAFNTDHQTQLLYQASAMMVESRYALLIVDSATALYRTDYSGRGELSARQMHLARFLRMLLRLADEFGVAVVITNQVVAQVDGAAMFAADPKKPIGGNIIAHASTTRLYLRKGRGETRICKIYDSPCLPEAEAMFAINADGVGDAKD
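System: hRad51 filaments on single-stranded DNA; reagent: Fluorescein- and BHQ1-tagged 47-mer duplex; compound dosing: one concentration, 10 µM final; timing: filaments 15 min 37 °C, then compound 30 min; measured by: fluorescein emission 520 nm, excitation 485 nm; benchmarks: per-plate controls and blanks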
Ins promoter up – MIN6 insulin promoter up-regulation. MIN6 insulin promoter-GFP reporter, high-content imaging; active compounds read high. z-score at 5 µM. 0.3% of 190,000 active;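 active = z-score above 3 at 5 µM with at least 500 cells counted in the well; inconclusive = wells under 500 cells, flagged as cytotoxic or low count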
Autophagy mod – modulators of autophagy. 0.98% of 190,000 active. AID 463193. MEF GFP-LC3 puncta imaging; test concentration mostly 10 µM. calls only at 10 µM (by protocol);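 active = percentage of spot-positive cells more than 3 SD above its plate mean, without a fluorescence outlier flag or 80% toxicity; inconclusive = no clear call, values can overlap the other calls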;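 note: spot-positive cell cutoff set from DMSO-treated cells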
WT yeast gro inh – growth inhibition of WT yeast, mitochondrial fusion screen | mitochondrial fusion phenotypic screen, WT strain | inhibition, % at 10 µM | 2.1% of 190,000 active | AID 1362; in the data active = inhibition above about 58%; tested in S. cerevisiae
SKKanGAS inh – blocks kanamycin growth of S. pyogenes SKKanGAS strain; BacTiter-Glo, 6 h; 1.3% of 300,000 active; inhibition, % at 7.5 µM;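 active = mean replicate score, as percent of positive control median, at least 50; inconclusive = mean below 50 but one replicate at or above 50; inactive = mean and every replicate below 50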;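 note: strain carries kanamycin resistance gene driven by streptokinase promoter and grows in 40 µg/ml kanamycin; loss of luminescence reflects streptokinase promoter inhibition or plain growth inhibition; 0% = median of DMSO wells and 100% = positive control at its reference dose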
KCC2 mod – KCC2 (human) Cl- transport modulation; KCC2 cells, thallium flux FluoZin-2 fluorescence; B-score of Tl+ flux slope (higher = more flux/activation; lower = inhibition) at 10 µM; 2.2% of 190,000 active; Q9H2X9;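 active = thallium flux slope and its plate-corrected score both differing from the plate sample mean at a set confidence after two filtering rounds, in either direction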;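 note: slope of fluorescence scaled to starting intensity during 10 to 20 s after thallium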
KCC2 secondary – confirmation of human KCC2 transport modulators; shares compounds with KCC2 mod; HEK293-KCC2, thallium flux, FluoZin2 fluorescence; active compounds read high; normalised thallium flux (F/F0 slope) at 10 µM; 15% of 3,700 active; AID 1713;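 active = thallium flux slope above the same plate's solvent-only control mean plus 3 SD; inconclusive = the two replicate wells disagree; inactive = no significant difference from solvent-only control wells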
KCC2 bumet counter – bumetanide-insensitive thallium flux in KCC2 cells with ouabain, counter-screen. shares compounds with KCC2 mod. HEK293-KCC2 + bumetanide/ouabain, thallium flux FluoZin2; active compounds read high. normalized thallium flux at 10 µM. 49% of 3,700 active. AID 1714;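 active = thallium entry rate above the same plate's blocked-transporter control wells by more than 3 SD; inconclusive = the two repeat wells disagree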;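 note: raw slope of fluorescence over initial fluorescence between 10 and 20 s after thallium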
KCC2 sec2 – confirmation of human KCC2 transport modulators | shares compounds with KCC2 mod | HEK293-KCC2, thallium flux FluoZin2 fluorescence; actives lie on both sides; F/F0 rise rate, 10–20 s post-thallium | normalized thallium flux at 10 µM | 23% of 3,700 active | AID 1715;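 active = thallium flux slope more than 3 SD above or below the plate's solvent-only control mean, mostly below; inconclusive = the two repeat wells disagreed; inactive = no significant shift from solvent-only controls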;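 note: raw slope with 0.1% DMSO as baseline and bumetanide as block control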
HEK293 Tl flux – acts in parental HEK cells, KCC2 counter-screen; shares compounds with KCC2 mod; HEK293 parental cells, thallium flux FluoZin2, ouabain; baseline-ratio fluorescence slope, 10–20 s after thallium; thallium flux rate (normalised fluorescence) at 10 µM; 46% of 3,700 active; AID 1716;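 active = thallium flux rate significantly above the same plate's solvent-only control wells, beyond their mean plus 3 SD; inconclusive = the two replicate wells gave conflicting results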
KCC2 retest ouab – KCC2 (human) modulation, ouabain retest; 48% of 3,700 active; AID 1717; shares compounds with KCC2 mod; raw Tl+ flux slope (below DMSO = inhibition, above = activation) at 10 µM; HEK293-KCC2, thallium flux FluoZin2 fluorescence; bidirectional: low = inhibitor, high = activator;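 active = thallium flux slope beyond 3 SD from same-plate DMSO control mean in most replicates, usually higher, sometimes lower; inconclusive = repeat tests gave conflicting results; inactive = no significant difference from controls in most replicates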;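 note: slope of initial-normalized fluorescence between seconds 10 and 20 after thallium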
HEK293 Tl flux2 – acts in parental HEK cells, second KCC2 counter-screen; shares compounds with KCC2 mod; HEK293 parental, thallium flux FluoZin-2 fluorescence slope; thallium flux slope at 10 µM; 33% of 3,700 active;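 active = thallium flux slope above the same plate's solvent-control mean plus 3 SD in both duplicate wells; inconclusive = duplicate wells that disagreed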;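 note: run without ouabain in cells lacking the KCC2 cotransporter; slope of fluorescence scaled to its starting value between 10 and 20 s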
* hit, by the source's call; i = inactive; ? = inconclusive; / = no result shown. Sampled rows, rich in hits. Any-hit rate of the full collection: about 4.2%.

SMILES	Rad51 HR inh	Ins promoter up	Autophagy mod	WT yeast gro inh	SKKanGAS inh	KCC2 mod	KCC2 secondary	KCC2 bumet counter	KCC2 sec2	HEK293 Tl flux	KCC2 retest ouab	HEK293 Tl flux2
CSc1nc(SC(C)C(=O)O)c2c3c(sc2n1)COC(C)(C)C3 (centres undefined)	-4.9	-0.39	/	/	-0.7	4.8*	0.00545	0.02*	?	0.0325*	0.034*	0.0209*
CCc1nnc(NC(=O)CSc2nnc(Cc3ccccc3)o2)s1	0.0	1.11	i	8.2	-9.2	/	0.00724	0.00701	0.0268	0.00632	?	0.00977
O=C(O)CSc1nnnn1-c1ccccc1	8.3	/	i	-35.3	-2.7	-0.643	/	/	/	/	/	/
O=C(Nc1nnc(SCc2ccc(F)cc2)s1)C1Cc2ccccc2CN1C(=O)c1ccco1 (centres undefined)	-4.8	-0.25	i	27.7	10.6	-3.33*	0.00706	0.00532	0.0249*	0.00808	0.0165*	0.0104
O=C(NNC(=O)c1ccc(Cl)cc1Cl)c1csc(-c2cccnc2)n1	20.4	0.11	/	/	-0.3	8.13*	0.00587	0.0179*	0.033	0.0153*	?	0.0183*
O=C(O)c1cc([N+](=O)[O-])ccc1N1CCC(Cc2ccccc2)CC1	6.9	-0.77	i	-20.7	4.8	-4.64*	0.0081	?	?	0.00791	0.0152*	0.0107
CC(C)(C)NC(=S)N/N=C/c1c(Cl)cccc1Cl	17.4	-0.33	/	/	-7.0	7.77*	0.00754	0.00937*	0.0301	0.0118*	0.0218	0.0129*
CC(=O)Nc1ccc(Nc2cc(C)nc3c(-c4ccccc4)cnn23)cc1	-2.0	-0.42	i	36.7	/	-3.92*	0.00781	0.00917*	0.032	0.00735	0.0203	0.0106
Cc1ccc2c(Cl)cc(Cl)c(OCC(=O)NC3CCS(=O)(=O)C3)c2n1 (centres undefined)	18.4	-0.25	i	24.1	35.2	10.5*	0.0178	0.019*	0.0304	0.0158*	0.0223*	0.0155*
COCC(=O)N1CCC(Oc2ccc(C(=O)N3CCSCC3)cc2)CC1	/	/	/	/	2.2	/	/	/	/	/	/	/
CCn1c2ccccc2c2cc(CN3CCN(S(C)(=O)=O)CC3)ccc21	/	-0.16	i	7.1	5.9	-0.956	/	/	/	/	/	/
Nc1ncnc(Nc2ccccc2Cl)n1	-5.3	-0.08	/	/	-1.7	/	/	/	/	/	/	/
CC(C)c1nnc(NC(=O)c2c(O)c3cccc4c3n(c2=O)CCC4)s1	-15.5	-0.85	i	6.1	90.4*	/	0.0076	0.00899*	0.0273	0.00626	0.0166*	0.00934
CCOC(=O)N1CCN(C(=O)c2ccc3c(=O)n(Cc4ccc(OC)cc4)c(=S)[nH]c3c2)CC1	1.4	/	i	17.6	/	/	/	/	/	/	/	/
O=C(Cn1nc2ccccc2n1)N/N=C/c1cc(Cl)cc([N+](=O)[O-])c1O	5.7	0.46	i	16.0	/	-5.27*	0.00707	?	0.0248*	0.00714	?	0.0108
O=C(CNS(=O)(=O)c1ccc([N+](=O)[O-])cc1)N/N=C/c1ccc(O)cc1O	/	/	/	/	0.1	/	/	/	/	/	/	/
O=C(N/N=C1\CCCc2ccccc21)c1cccc(Br)c1	3.0	-0.56	i	-3.0	16.9	5.93*	?	0.0224*	0.0295	0.0109*	?	?
COC(=O)c1cccc(N(CC(=O)NC2CCCC2)C(=O)CNC(=O)c2cccs2)c1	/	/	/	/	-0.7	/	/	/	/	/	/	/
CCn1cc(CN2CCN(CCc3ccccc3)C(CCO)C2)c(C)n1 (centres undefined)	-0.8	0.11	i	-5.6	2.7	0.172	/	/	/	/	/	/
O=C(Nc1nnc(C2CC2)o1)c1ccc(S(=O)(=O)N2CCCc3ccccc32)cc1	/	-0.06	i	62.9*	91.0*	4.41*	0.0124*	0.0255*	0.0319	0.012*	?	0.0113
O=C(NCC1CCCN(C(=O)c2cscn2)C1)c1ccc(-c2ccccc2)cc1 (centres undefined)	-12.4	-0.56	i	9.1	-11.8	-5.28*	0.00533	0.0045	0.0207*	?	0.0122*	0.0106
COc1ccc(C(=O)NC(=S)Nc2ccccc2F)cc1	1.0	-0.21	i	8.0	-6.9	2.93	/	/	/	/	/	/
CC1(c2cccs2)CC(c2cccs2)=C(C#N)C(=O)N1 (centres undefined)	/	-0.63	i	-1.3	-18.2	5.19*	0.00649	0.00452	0.0276	0.00595*	0.0181	0.00928
CSCCC(NC(=O)c1ccco1)C(=O)NC1CCCCCC1 (centres undefined)	/	/	/	/	0.3	/	/	/	/	/	/	/
O=C(Nc1ccc(N2CCCCC2)cc1)c1ccc([N+](=O)[O-])o1	/	/	/	/	13.4	/	/	/	/	/	/	/
SMILES	Rad51 HR inh	Ins promoter up	Autophagy mod	WT yeast gro inh	SKKanGAS inh	KCC2 mod	KCC2 secondary	KCC2 bumet counter	KCC2 sec2	HEK293 Tl flux	KCC2 retest ouab	HEK293 Tl flux2
CCN(CC)S(=O)(=O)c1ccc(NC(=O)C(C)N(c2ccc(OC)cc2)S(C)(=O)=O)cc1 (centres undefined)	/	2.09	i	1.6	2.3	/	/	/	/	/	/	/
CCOC(=O)c1ccc(NC(=S)NC(=O)c2nn(CC)cc2Br)cc1	1.6	-0.03	i	3.4	7.9	5.96*	0.0109	0.00974*	0.0339	0.00916*	0.0249	0.0118*
O=C(Nc1nnc(-c2ccc(Cl)cc2)o1)NC1CCCCC1	0.6	0.05	i	-3.5	9.5	0.942	/	/	/	/	/	/
CC1=NOC(=O)/C1=C\c1ccc(-c2cccc(Cl)c2)o1	1.4	0.7	i	43.4	-11.7	-0.613	/	/	/	/	/	/
COc1cc(CN2CCNC(=O)C2CC(=O)N2CCCN(C(C)=O)CC2)cc(OC)c1 (centres undefined)	/	/	/	/	-0.7	/	/	/	/	/	/	/
COc1ccccc1N(CC(=O)NCC1CCCO1)C(=O)CNS(=O)(=O)c1ccccc1 (centres undefined)	-7.0	0.07	/	/	-6.6	1.15	/	/	/	/	/	/
Cc1cc(C)c(C#N)c(N2CCN(Cc3ccccc3)CC2)n1	2.7	0.52	i	5.0	-15.7	-3.73*	0.0168	0.00423	?	0.00671	0.0141	0.00982
COc1ccccc1NC(=O)C(C)OC(=O)CCCOc1ccccc1 (centres undefined)	/	/	/	/	-10.5	/	/	/	/	/	/	/
Cn1cc(Br)c(C(=O)Nc2c(F)c(F)c(F)c(F)c2F)n1	8.2	0.59	i	-8.9	-2.7	-3.61*	?	?	0.0369	0.00771	0.023	0.0106
